For orientation: EC50 means the concentration giving half of the maximal effect. A word on the CC50: it is the concentration giving 50% cytotoxicity. By thermodynamic solubility is commonly meant solubility found after equilibrating the solid with the medium.

Structures are written as SMILES. Converted amounts (≈) assume the structure as drawn. The source made the active and inactive calls. The calls are words filed in the database; no cut-off is given here.

A short description of data set [1]: Therapeutic index, ratio of CC50 for human H9 cells to EC50 for HIV1 subtype B NL4-3 infected in human H9 cells. Put shortly:
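Ratio of CC50 to EC50, both measured in H9 cells: MTT cytotoxicity over seven days, and p24 ELISA after 7 days of NL4-3 infection at MOI 0.03.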

Data set [2] deals with Human immunodeficiency virus 1. As to the kind of experiment: Antiviral activity against HIV1 subtype B NL4-3 infected in human H9 cells assessed as reduction in p24 level after 7 days by ELISA. It counts as functional, cell-based. As to conditions: Human immunodeficiency virus 1, subtype B NL4-3, H9, 168 h. In a few lines: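 H9 cells infected with NL4-3 at MOI 0.03 for 2 h, washed three times, then seeded at 4×10^4 cells/well with serially diluted compound. Incubated 7 days; supernatant p24 measured by in-house ELISA and EC50 calculated. Three separate experiments, mean ± standard deviation.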

Data set [3] can be described thus: Cytotoxicity against human H9 cells assessed as reduction in cell viability after 7 days by MTT assay. The data set is classed as cell-based. In a few lines:
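MTT viability assay. H9 at 4×10^4 cells/well or PHA-stimulated PBMCs at 5×10^5 cells/well were incubated with serially diluted compound at 37 °C, 5% CO2 for seven days before MTT read-out. CC50 was calculated; mean ± standard deviation of three separate experiments.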

The nature of data set [4]: Aqueous solubility in water after 24 to 72 hrs by HPLC based shake flask method. The data set is classed as physicochemical. In a few lines:
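Equilibrium shake-flask solubility: excess compound placed in water, methanol, ethanol, acetonitrile, ethyl acetate or acetone and shaken 24-72 h at 25 °C. Filtered through 0.22 μm membrane, diluted, and quantified by HPLC on a C18 column with methanol/water 70/30 mobile phase and UV 251 nm. n=3, mean ± SD.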

Data set [5] has as its system Human immunodeficiency virus 1. As to the kind of experiment: Inhibition of HIV1 Vif expressed in TREX-hVif-15 cells co-expressing EYFP-N1-tagged human A3G assessed as reduction in Vif-mediated A3G degradation at 5 to 20 ug/ml after 48 hrs by flow cytometry. It counts as cell-based. Put shortly: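 TREX-hvif-15 cells, in which Vif is under Tet-On control, were plated at 2×10^5 cells/well and grown overnight. At about 80% confluence they were transfected with EYFP-N1-hA3G. After 6 h the cells were washed, and compounds at varied concentrations were added together with doxycycline to induce Vif. Cells were trypsin-harvested 48 h post-transfection, and EYFP-positive cells were measured by flow cytometry. The no-Vif condition was set to 100%.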

As to `COc1ccccc1NC(=O)c1c(N)cccc1Sc1ccc([N+](=O)[O-])cc1`, the “Ratio CC50/EC50” value in data set [1] amounted to 207. Further, the half-maximal effective concentration (EC50) in data set [2] was 1.87 µM. Also, the CC50 at 168 h in data set [3] was 387 µM.
In the case of `COc1ccccc1NC(=O)c1c(Sc2ccc([N+](=O)[O-])cc2)cccc1N1CCOCC1`, in data set [2], the EC50 worked out at 242 µM.
For the compound `COc1ccccc1NC(=O)c1cccnc1Sc1ccc([N+](=O)[O-])cc1`, the “Ratio CC50/EC50” value in data set [1] was found to be 3.57. For the same compound, the half-maximal effective concentration (EC50) in data set [2] amounted to 147 µM. For the same compound, in data set [3], the CC50 at 168 h was 525 µM.
For `COc1ccccc1NC(=O)c1c(N)cccc1[S+]([O-])c1ccc([N+](=O)[O-])cc1` (stereo not given) the same measures were 31.9, 10.5 µM and 335 µM.
As to `COc1ccccc1NC(=O)c1c(NC(=O)C(N)Cc2ccccc2)cccc1S(=O)(=O)c1ccc([N+](=O)[O-])cc1` (stereo not given), the “Ratio CC50/EC50” value in data set [1] is on record as 148. Also, in data set [2], the EC50 was determined as 1.46 µM. For the same compound, in data set [3], the CC50 at 168 h came to 216 µM. This compound gave a thermodynamic solubility in data set [4] of 120 µg/mL (≈ 209 µM).
In the case of `COc1ccccc1NC(=O)c1c(NS(=O)(=O)c2ccc(C)cc2)cccc1S(=O)(=O)c1ccc([N+](=O)[O-])cc1`, in data set [2], the EC50 came out at 172 µM.
For the compound `COc1ccccc1NC(=O)c1c(N(C)C)cccc1S(=O)(=O)c1ccc([N+](=O)[O-])cc1`, in data set [1], the “Ratio CC50/EC50” value came out at 1.94. For the same compound, the EC50 in data set [2] worked out at 226 µM. Further, the CC50 at 168 h in data set [3] is 439 µM.
On to `COc1ccccc1NC(=O)c1c(Sc2ccc([N+](=O)[O-])cc2)cccc1[N+](=O)[O-]`, for which the EC50 in data set [2] worked out at 235 µM.
The same measure, in the same setting: the value for `COc1ccccc1NC(=O)c1c(NCCBr)cccc1Sc1ccc([N+](=O)[O-])cc1` was 221 µM.
For the compound `COc1ccccc1NC(=O)c1cc(Cl)ccc1Sc1ccc([N+](=O)[O-])cc1`, the “Ratio CC50/EC50” value in data set [1] is 26.4. The 50% effective concentration (EC50) in data set [2] was 18.3 µM. Also, in data set [3], the CC50 at 168 h came out at 483 µM.
For `COc1ccccc1NC(=O)c1c(NCCO)cccc1Sc1ccc([N+](=O)[O-])cc1` the same measures were 6.08, 43.6 µM and 265 µM.
For `COc1ccccc1NC(=O)c1cc(NC(C)=O)ccc1Sc1ccc([N+](=O)[O-])cc1` the same measures were 0.374, 457 µM and 171 µM.
For `COc1ccccc1C(=O)Nc1nc(Cl)ncc1Sc1ccc([N+](=O)[O-])cc1` the same measures were 8.78, 54.7 µM and 480 µM.
For `CNc1cccc(S(=O)(=O)c2ccc([N+](=O)[O-])cc2)c1C(=O)Nc1ccccc1OC`, the concentration giving a half-maximal response (EC50) in data set [2] amounted to 278 µM. Further, the CC50 at 168 h in data set [3] was found to be 200 µM.
On to `COc1ccccc1NC(=O)c1cc(N(C)C)ccc1Sc1ccc([N+](=O)[O-])cc1`, for which the “Ratio CC50/EC50” value in data set [1] stood at 0.781. Also, the EC50 in data set [2] came out at 233 µM. Also, the half-maximal cytotoxic concentration (CC50) at 168 h in data set [3] worked out at 182 µM.
For `COc1ccccc1NC(=O)c1cc(F)ccc1Sc1ccc([N+](=O)[O-])cc1` the same measures were 2.02, 249 µM and 502 µM.
For `COc1ccccc1NC(=O)c1c(NCCN)cccc1S(=O)(=O)c1ccc([N+](=O)[O-])cc1` the same measures were 0.986, 214 µM and 211 µM.
In the case of `COc1ccccc1NC(=O)c1cc(N)ccc1Sc1ccc([N+](=O)[O-])cc1`, in data set [2], the EC50 is 6.63 µM.
Consider `COc1ccccc1NC(=O)c1cscc1Sc1ccc([N+](=O)[O-])cc1`, for which, in data set [1], the “Ratio CC50/EC50” value came to 10.1. Moreover, the 50% effective concentration (EC50) in data set [2] came to 51.2 µM. Besides, in data set [3], the CC50 at 168 h is 518 µM.
For `COc1ccccc1NC(=O)c1sccc1Sc1ccc([N+](=O)[O-])cc1` the same measures were 7.59, 62.2 µM and 472 µM.
Turning to `CNc1ccc(Sc2ccc([N+](=O)[O-])cc2)c(C(=O)Nc2ccccc2OC)c1`, in data set [1], the “Ratio CC50/EC50” value is given as 1.26. Moreover, the EC50 in data set [2] came to 240 µM. In data set [3], the CC50 at 168 h was determined as 302 µM.
With `COc1ccccc1NC(=O)c1c(NCCO)cccc1S(=O)(=O)c1ccc([N+](=O)[O-])cc1`, the “Ratio CC50/EC50” value in data set [1] came to 0.713. In data set [2], the EC50 came out at 216 µM. The CC50 at 168 h in data set [3] worked out at 154 µM.
On to `COc1ccccc1NC(=O)c1c(NS(=O)(=O)c2ccccc2)cccc1S(=O)(=O)c1ccc([N+](=O)[O-])cc1`, for which the EC50 in data set [2] was 176 µM.
Turning to `COc1ccccc1NC(=O)c1c(NS(=O)(=O)c2ccccc2)cccc1Sc1ccc([N+](=O)[O-])cc1`, the EC50 in data set [2] was 187 µM.
As to `COc1ccccc1NC(=O)c1c(N)cccc1Oc1ccc([N+](=O)[O-])cc1`, the “Ratio CC50/EC50” value in data set [1] is reported as 2.14. For the same compound, the concentration for a half-maximal effect (EC50) in data set [2] was determined as 94.6 µM. In data set [3], the CC50 at 168 h stood at 202 µM.
Take `COc1ccccc1NC(=O)c1c(NCC(N)=O)cccc1Sc1ccc([N+](=O)[O-])cc1`: the “Ratio CC50/EC50” value in data set [1] came out at 0.849. Besides, in data set [2], the EC50 was determined as 41.8 µM. Moreover, the CC50 at 168 h in data set [3] came to 35.5 µM.
For `COc1ccccc1NC(=O)c1c(NS(=O)(=O)c2ccc(C)cc2)cccc1Sc1ccc([N+](=O)[O-])cc1` the same measures were 11.9, 30.6 µM and 364 µM.
For the compound `COc1ccccc1NC(=O)c1cc([N+](=O)[O-])ccc1Sc1ccc([N+](=O)[O-])cc1`, in data set [2], the EC50 came to 235 µM.
For the compound `COc1ccccc1NC(=O)c1c(Sc2ccc([N+](=O)[O-])cc2)cccc1N1CCNCC1`, the “Ratio CC50/EC50” value in data set [1] amounted to 3.71. The EC50 in data set [2] was found to be 8.24 µM. Moreover, the CC50 at 168 h in data set [3] turned out to be 30.6 µM.
For the compound `COc1ccccc1NC(=O)c1ccccc1Sc1ccc([N+](=O)[O-])cc1`, the inhibition entry in data set [5] is “Active”. Further, the EC50 in data set [2] came to 263 µM.
In the case of `COc1ccccc1NC(=O)c1cc(C(F)(F)F)ccc1Sc1ccc([N+](=O)[O-])cc1`, in data set [2], the EC50 worked out at 223 µM.
As for `COc1ccccc1NC(=O)c1c(NCCN)cccc1Sc1ccc([N+](=O)[O-])cc1`, the 50% effective concentration (EC50) in data set [2] worked out at 45.4 µM.
